Source: PubChem BioAssay
Most compounds without a hit are left out; they make up all but 1.5% or so of the library.
UBC13 inh – blocks human UBC13 polyubiquitin chain formation; TR-FRET; inhibition, % at 20 µM; 330,000 compounds, 0.47% hits; AID 485273; in the data active = inhibition above about 45%, passing the limit was not always enough
Target sequence (P61088 whole entry, looked up): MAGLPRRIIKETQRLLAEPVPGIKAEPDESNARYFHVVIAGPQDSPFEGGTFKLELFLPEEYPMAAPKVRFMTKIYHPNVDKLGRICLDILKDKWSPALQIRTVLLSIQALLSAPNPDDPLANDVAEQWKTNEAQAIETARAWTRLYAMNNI
Apaf1 inhib – inhibitors of human Apaf-1 apoptosome; 330,000 compounds, 0.71% hits; reconstituted apoptosome caspase-3 activity, DEVD-Rh110 fluorescence; O14727; inhibition, % at 20 µM; AID 489030; active = inhibition of at least 40% at 20 µM;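 note: plate controls were DMSO wells for no effect and DEVD-CHO caspase inhibitor wells for full effect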
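Medium: Hepes buffer, pH 7.5 / System: biochemical Apaf-1 apoptosome reconstitution / Measured by: Rh110 fluorescence, excitation 480 nm, emission 540 nm / Times: compound with Apaf-1, dATP, procaspase-3 30 min, then 50 min reaction, room temperature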
UCH37 inh – human UCH37 deubiquitinating enzyme inhibition. Q9Y5K5. purified proteasome/UCH37, Ub-AMC cleavage fluorescence. inhibition, % (no concentration beside the values). 330,000 compounds, 0.33% hits;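 active = mean inhibition over replicate wells above about 20%, limit read from the data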;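 note: 0% = compound-free wells with enzyme and 100% = wells lacking proteasome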
Target sequence (Q9Y5K5 whole entry, looked up): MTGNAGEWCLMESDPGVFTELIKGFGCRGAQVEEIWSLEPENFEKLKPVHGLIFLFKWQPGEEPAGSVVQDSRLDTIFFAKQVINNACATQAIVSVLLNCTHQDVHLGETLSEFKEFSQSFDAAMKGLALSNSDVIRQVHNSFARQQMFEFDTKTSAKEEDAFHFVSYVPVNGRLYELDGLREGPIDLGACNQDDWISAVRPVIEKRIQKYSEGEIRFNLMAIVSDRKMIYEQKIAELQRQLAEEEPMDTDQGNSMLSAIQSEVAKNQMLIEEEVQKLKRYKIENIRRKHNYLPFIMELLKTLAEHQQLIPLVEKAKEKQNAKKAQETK
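Schedule: 30 min plus 25 min, room temperature / Material: human UCH37 within purified proteasomes / Technique: AMC fluorescence intensity at 355/460 nm / Buffer or medium: pH 7.4 Tris-HCl (50 mM) with ovalbumin, ATP-MgCl2, DTT / Controls: wells without proteasome as full block, compound-free enzyme plus substrate as uninhibited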
PREPL inh – inhibitors of human prolyl oligopeptidase-like enzyme PREPL; Q4J6C6; 320,000 compounds, 0.68% hits; recombinant PREPL, fluorescence polarization activity-based probe; AID 2751; inhibition, % at 5.96 µM;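 note: 0% = enzyme with DMSO and 100% = wells lacking enzyme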
PREPL inh cf – confirmation of human PREPL enzyme inhibitors; shares compounds with PREPL inh; recombinant PREPL, fluorescence polarization activity probe; inhibition, % at 5.96 µM; 2,000 compounds, 67% hits; AID 2803;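 note: 0% = protein with DMSO and 100% = wells lacking protein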
* hit, by the source's call. Cut-off read from the data, not from the text of the source, unless noted: active = inhibition above about 43%; inactive = the rest.

`Cc1occc1-c1nnc(SCc2nc3ccccc3c(=O)n2CC#N)n1C` gave UBC13 inh 3, Apaf1 inhib 8, UCH37 inh 3, PREPL inh 43* and PREPL inh cf 40.
For CC(CCN1CCc2nc(-c3ccccc3)c(-c3ccccc3)cc2C1)=NO[C@@H](C)c1cn([C@H](CO)Cc2ccccc2)nn1 the results were UCH37 inh 1.
Oc1ccc(Nc2nc(N3CCCC3)c3ccccc3n2)cc1 was read as UBC13 inh 28, Apaf1 inhib 22, UCH37 inh 5, PREPL inh 72* and PREPL inh cf 66*.
`COCc1cc(C)nc(OCC(=O)NN=Cc2ccc(OC)c(O)c2)c1C#N` gave UCH37 inh 4.
`O=C(NN=Cc1ccco1)c1ccc(N2CCCC2=O)cc1` gave UCH37 inh 10.
Screening CC(=O)N1CCN(c2ccc(NCc3ccc(C)cc3)cc2)CC1 returned UBC13 inh 5, Apaf1 inhib 0, UCH37 inh 0, PREPL inh 74* and PREPL inh cf 46*.
For Cc1nnc(NN=Cc2ccc(O)c([N+](=O)[O-])c2)[nH]c1=O the results were UCH37 inh 17.
COc1ccc(NS(=O)(=O)c2cc(NC(=O)c3cc(F)c(F)cc3Cl)ccc2N2CCOCC2)cc1 was read as UBC13 inh -5, Apaf1 inhib -1, UCH37 inh 0 and PREPL inh 7.
For CC(=NNC(=O)c1ccncc1)c1ccc(N2CCOCC2)cc1 the results were UCH37 inh 8.
Screening O=c1cc(CN2CCCc3ccccc32)nc2sccn12 returned UBC13 inh 2, Apaf1 inhib 14, UCH37 inh -6, PREPL inh 51* and PREPL inh cf 19.
N#Cc1ccc(CN2CCN(C(=O)c3ccc(S(=O)(=O)NCc4ccco4)cc3)CC2)cc1 was read as UBC13 inh -14, Apaf1 inhib 4, PREPL inh 50* and PREPL inh cf 8.
Screening Cn1c(-c2sc(=S)n(-c3ccccc3)c2N)nc2ccccc21 returned UBC13 inh 10, Apaf1 inhib 3, UCH37 inh -2 and PREPL inh 1.
Screening CCc1cccc2c(C(=O)C(NCCOC)c3ccccc3)c[nH]c12 (stereo not drawn) returned UBC13 inh 23, Apaf1 inhib 1, UCH37 inh -1 and PREPL inh -5.
COc1ccc(N2CCN(c3nc4c(C)cccn4c(=O)c3/C=C(\C#N)C(N)=O)CC2)cc1 was read as UBC13 inh 9, Apaf1 inhib 22, UCH37 inh -141, PREPL inh 54* and PREPL inh cf 53*.
O=C(c1cccc([N+](=O)[O-])c1)N1CCN(c2ccc(Cl)cc2)CC1 was read as UBC13 inh 7, Apaf1 inhib 4, UCH37 inh -1, PREPL inh 51* and PREPL inh cf 39.
Cn1c(=O)c2[nH]c(SCc3cccnc3)nc2n(C)c1=S was read as UCH37 inh 2.
Screening Cc1ccc(C2C(C(=O)c3cc4ccccc4o3)=C(O)C(=O)N2CCN(C)C)o1 (stereo not drawn) returned UCH37 inh 8.
COC(=O)c1ccccc1Nc1ccccc1 was read as UBC13 inh 6, Apaf1 inhib 8, UCH37 inh 2 and PREPL inh -7.
For COc1ccc(-c2cn3c(C)c(C(=O)N4CCc5ccccc5C4)sc3n2)cc1 the results were UBC13 inh 13, Apaf1 inhib 13, UCH37 inh 3, PREPL inh 50* and PREPL inh cf 40.
O=C(O)CCC(=O)N1CCN(c2ccccn2)CC1 was read as UBC13 inh 2, Apaf1 inhib 3, PREPL inh 44* and PREPL inh cf 3.
`O=C(O)c1ccc(-n2nnc3ccccc32)c([N+](=O)[O-])c1` gave UBC13 inh -9, Apaf1 inhib 5, UCH37 inh 5 and PREPL inh 6.
`COc1ccc(/C=N/Nc2cc(C)nc3ccccc23)cc1` gave UBC13 inh 17, Apaf1 inhib 38 and PREPL inh 42.
CCN(CC)CCCN1C=C2C(=O)C(C)(OC(=O)C3CCCC3)C(=O)C=C2C=C1c1ccsc1 (stereo not drawn) was read as UBC13 inh -90, Apaf1 inhib 30, UCH37 inh 2, PREPL inh 43* and PREPL inh cf 25.
Screening Cc1c(C(=O)O)cccc1-c1ccc(/C=N/Nc2ccc(Br)cc2)o1 returned UBC13 inh -18, Apaf1 inhib 8, PREPL inh 46* and PREPL inh cf 22.
For O=C1NN(c2ccccc2)C(=O)/C1=C\c1cccc(OC(=O)c2cccs2)c1 the results were UBC13 inh -19, Apaf1 inhib 28, UCH37 inh 8, PREPL inh 57* and PREPL inh cf 34.
CC(=NNC(=O)c1nnn(-c2nonc2N)c1CN(C)c1ccccc1)c1cccs1 was read as UCH37 inh 1.
For CSc1ccc(-c2nc3cnccn3c2Nc2ccc3c(c2)OCO3)cc1 the results were UBC13 inh -10, Apaf1 inhib 22, UCH37 inh -95, PREPL inh 50* and PREPL inh cf 48*.
`Cc1ccn2c(Nc3ccc4c(c3)OCO4)c(-c3ccccn3)nc2c1` gave UBC13 inh 0, Apaf1 inhib 17, UCH37 inh 1, PREPL inh 77* and PREPL inh cf 67*.
`CC(C)OCC(O)CN1CCN(CCN2C(=O)c3cccc4cccc(c34)C2=O)CC1` (stereo not drawn) gave UBC13 inh -11, Apaf1 inhib -1, UCH37 inh -9 and PREPL inh 5.
`O=C1N/C(=N/N=Cc2ccccc2)SC1(c1ccccc1)c1ccccc1` gave UCH37 inh 4.
Screening CC(=O)Oc1cc(O)c2c(=O)c(OC(C)=O)c(-c3ccc(OC(C)=O)c(OC(C)=O)c3)oc2c1 returned UBC13 inh 0, Apaf1 inhib -1, UCH37 inh 6, PREPL inh 44* and PREPL inh cf 20.
`CN(C)Cc1c(C(=O)NN=CCCc2ccccc2)nnn1-c1nonc1N` gave UCH37 inh -1.
Screening C#CCOCCOCCOCCNc1nc(N2CCOCC2)nc(N2CCN(C(=O)[C@H](Cc3ccc(O)cc3)n3cc([C@@H](N)CC(C)C)nn3)CC2)n1 returned UBC13 inh 22, Apaf1 inhib -6, UCH37 inh 0 and PREPL inh -4.
`O=C(NN=Cc1ccccc1C(=O)O)c1ccc(COc2cccc3cccnc23)cc1` gave UCH37 inh -7.
For CCOC(=O)C1=C(CS(=O)(=O)c2ccc(C)cc2)NC(=O)NC1c1cc(OC)c(OC)c(OC)c1 (stereo not drawn) the results were UBC13 inh -11, Apaf1 inhib 1, UCH37 inh 2, PREPL inh 45* and PREPL inh cf 40.
